Reference: ChEMBL document CHEMBL3233005 (Bioorg Med Chem Lett, 2014)

Biological target: T1, Aromatase (Homo sapiens, UniProt P11511)
T1 sequence (P11511 whole entry): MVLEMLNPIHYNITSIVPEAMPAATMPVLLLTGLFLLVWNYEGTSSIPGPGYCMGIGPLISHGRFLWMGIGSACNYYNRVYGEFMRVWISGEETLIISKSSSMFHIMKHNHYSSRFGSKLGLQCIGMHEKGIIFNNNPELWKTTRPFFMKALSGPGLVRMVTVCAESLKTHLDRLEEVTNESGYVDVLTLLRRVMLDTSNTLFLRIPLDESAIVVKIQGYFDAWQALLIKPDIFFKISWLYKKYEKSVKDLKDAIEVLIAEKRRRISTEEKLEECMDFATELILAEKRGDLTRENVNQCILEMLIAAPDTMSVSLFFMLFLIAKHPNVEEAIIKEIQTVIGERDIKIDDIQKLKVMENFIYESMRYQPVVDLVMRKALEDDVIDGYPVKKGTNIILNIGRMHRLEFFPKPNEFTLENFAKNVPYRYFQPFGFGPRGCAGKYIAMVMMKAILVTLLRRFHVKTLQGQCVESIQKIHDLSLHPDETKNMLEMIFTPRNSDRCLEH
Assay: Inhibition of human aromatase using androstenedione as substrate assessed as remaining estrone level at 10 uM after 30 mins by LC-MS/MS analysis relative to control
Details: 0.5 h, read-out: Activity
Summary of the method: (§1)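 cDNA-expressed human CYP19A1 supersomes at 0.05 mg/mL, with 1 µM androstenedione, 3.3 mM MgCl2 and an NADPH-generating system (glucose-6-phosphate, β-NADP+, glucose-6-phosphate dehydrogenase) in 0.1 M potassium phosphate, pH 7.4. Incubated 30 min at 37 °C, stopped with ethyl acetate plus cortisone internal standard, then liquid–liquid extraction. Estrone quantified by LC–MS/MS as % of control. Single concentration, mean of duplicates.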

SMILES	activity at 10 µM [%]
O=C(O)c1ccc(O)c(O)c1 [PROTOCATECHUIC ACID]	83.5
O=c1c(O)c(-c2ccc(O)c(O)c2)oc2cc(O)cc(O)c12 [QUERCETIN]	96
O=C1/C(=C/c2ccc(O)c(O)c2)Oc2cc(O)ccc21 [SULFURETIN]	99
O=C1c2c(O)cc(O)cc2O[C@H](c2ccc(O)c(O)c2)[C@H]1O [(+)-TAXIFOLIN]	90.7
O=C(O)c1ccc(O)cc1 [PARABEN]	91.8
O=C(/C=C/c1ccc(O)c(O)c1)c1ccc(O)cc1O [BUTEIN]	87.5
O=C(O)c1ccc(O)cc1O [2,4-DIHYDROXYBENZOIC ACID]	93.9
O=C1c2ccc(O)cc2O[C@H](c2ccc(O)cc2)[C@H]1O [GARBANZOL]	99.3
O=c1c(O)c(-c2ccc(O)c(O)c2)oc2cc(O)ccc12 [FISETIN]	117
O=Cc1ccc(O)cc1O	91.7
O=C1c2ccc(O)cc2O[C@H](c2ccc(O)c(O)c2)[C@H]1O (relative stereo) [FUSTIN]	110
O=c1c(O)c(-c2ccc(O)cc2)oc2cc(O)ccc12 [RESOKAEMPFEROL]	102
C[C@]12CCC(=O)C(O)=C1CC[C@@H]1[C@@H]2CC[C@]2(C)C(=O)CC[C@@H]12 [FORMESTANE]	5.1
O=C(O)c1cc(O)c(O)c(O)c1 [GALLIC ACID]	112
Oc1cccc(O)c1 [RESORCINOL]	91.8

Biological target: T1, Aromatase
Assay: Inhibition of human aromatase using androstenedione as substrate assessed as estrone formation at 10 uM after 30 mins by LC-MS/MS analysis
Details: not given
Summary of the method: as §1

SMILES	IC50 [nM]
C[C@]12CCC(=O)C(O)=C1CC[C@@H]1[C@@H]2CC[C@]2(C)C(=O)CC[C@@H]12 [FORMESTANE]	470

Same assay, conditions: human, 0.5 h, 10 µM

SMILES	inhibition (INH)
C[C@]12CCC(=O)C(O)=C1CC[C@@H]1[C@@H]2CC[C@]2(C)C(=O)CC[C@@H]12 [FORMESTANE]	Dose-dependent effect
